From ChEMBL document CHEMBL1157034, “Synthesis of 1-benzyl-3-(5-hydroxymethyl-2-furyl)selenolo[3,2-c]pyrazole derivatives as new anticancer agents” (Eur J Med Chem, 2010)
pIC50: −log10 of the molar value.

Key:
NCI-H226 = test: Antitumor activity against human NCI-H226 cells after 48 hrs by MTT assay; format: functional, cell-based; conditions: NCI-H226, 48 h
In short: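 Cells grown at 37 °C in humidified 5% CO2, seeded at 1×10^4 cells/well, and allowed to attach for 24 h. They were then exposed to a range of concentrations for 48 h, washed with PBS, and given 1 mg/ml MTT for 2 h. Formazan was dissolved in DMSO and read at 570 nm.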

ACHN = test: Antitumor activity against human ACHN cells after 48 hrs by MTT assay; format: functional, cell-based

- pIC50 (NCI-H226): 4.60
- pIC50 (ACHN): 6.52
Structure (SMILES): OCc1ccc(-c2nn(Cc3ccccc3)c3ccccc23)o1
